Here are results for 1 compound from ChEMBL document CHEMBL4477178, “Biflorin, Isolated from the Flower Buds of Syzygium aromaticum L., Suppresses LPS-Induced Inflammatory Mediators via STAT1 Inactivation in Macrophages and Protects Mice from Endotoxin Shock” (J Nat Prod, 2016).

Calls of active or inactive are those of the source. The rule behind the calls is not given here.

Series [1] deals with RAW264.7. The experiment in a line: Antiinflammatory activity in mouse RAW264.7 cells assessed as inhibition of LPS-induced IL-6 mRNA expression at 60 uM after 2 to 12 hrs by qRT-PCR method. In kind it is functional, cell-based. The method in brief:
(§1)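 RAW 264.7 stimulated with LPS 10 ng/mL with or without 60 μM for 2, 4, 6 and 12 h. Total RNA (1 μg) reverse-transcribed with MuLV RT and random primer; SYBR green real-time qPCR with gene-specific primers, triplicate Ct normalized to β-actin. Mean ± SD, three independent experiments.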
A general note: In qPCR the cycle at which signal appears reflects the starting amount.

A further series has as its system Peritoneal macrophage. The experiment in a line: Antiinflammatory activity in C57BL/6 mouse peritoneal macrophages assessed as inhibition of LPS-induced nitric oxide production at 60 uM preincubated for 1 hr followed by LPS challenge for 48 hrs by Griess assay. The conditions noted are these: C57BL/6, Peritoneal macrophage. In kind it is functional. The method in brief:
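Thioglycolate-elicited C57BL/6 mouse peritoneal macrophages, plated at 5 × 10^5 cells/mL and incubated overnight. Compound given at 15, 30 or 60 μM for 1 h, then LPS 10 μg/mL. Medium mixed 1:1 with Griess reagent for 10 min at room temperature, absorbance read at 540 nm, nitrite quantified against a NaNO2 standard. L-NIL 20 μM as positive control; three independent experiments.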
On the technique in general: The Griess reaction detects nitrite, a stable product of nitric oxide.

Series [2] relates to RAW264.7. In words: Antiinflammatory activity in mouse RAW264.7 cells assessed as inhibition of LPS-induced COX-2 mRNA expression at 60 uM after 2 to 12 hrs by qRT-PCR method. In kind it is functional, cell-based. The procedure, abridged:
as §1

Series [3] in a line: Cytotoxicity against C57BL/6 mouse peritoneal macrophages assessed as cell viability at 60 uM after 24 hrs by MTT assay. The conditions noted are these: read-out: Activity. In kind it is cell-based, Peritoneal macrophage. The procedure, abridged: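 Peritoneal macrophages from thioglycolate-elicited C57BL/6 male mice (harvested by lavage after 4 days, cultured in DMEM/10% FBS) exposed 24 h up to 60 μM; viability by MTT assay.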
Background: Tetrazolium assays rely on reduction of a dye to a coloured formazan, in cell work by metabolically active cells.

The test system of series [4] is RAW264.7. In words: Reduction in LPS-induced NF-kappa B activity in mouse RAW264.7 cells at 15 to 60 uM preincubated for 1 hr followed by LPS challenge for 12 hrs by luciferase reporter gene assay. In kind it is cell-based.
Series [5] has as its target T1, Signal transducer and activator of transcription 1 (Mus musculus) (UniProt P42225).
T1 sequence (whole entry): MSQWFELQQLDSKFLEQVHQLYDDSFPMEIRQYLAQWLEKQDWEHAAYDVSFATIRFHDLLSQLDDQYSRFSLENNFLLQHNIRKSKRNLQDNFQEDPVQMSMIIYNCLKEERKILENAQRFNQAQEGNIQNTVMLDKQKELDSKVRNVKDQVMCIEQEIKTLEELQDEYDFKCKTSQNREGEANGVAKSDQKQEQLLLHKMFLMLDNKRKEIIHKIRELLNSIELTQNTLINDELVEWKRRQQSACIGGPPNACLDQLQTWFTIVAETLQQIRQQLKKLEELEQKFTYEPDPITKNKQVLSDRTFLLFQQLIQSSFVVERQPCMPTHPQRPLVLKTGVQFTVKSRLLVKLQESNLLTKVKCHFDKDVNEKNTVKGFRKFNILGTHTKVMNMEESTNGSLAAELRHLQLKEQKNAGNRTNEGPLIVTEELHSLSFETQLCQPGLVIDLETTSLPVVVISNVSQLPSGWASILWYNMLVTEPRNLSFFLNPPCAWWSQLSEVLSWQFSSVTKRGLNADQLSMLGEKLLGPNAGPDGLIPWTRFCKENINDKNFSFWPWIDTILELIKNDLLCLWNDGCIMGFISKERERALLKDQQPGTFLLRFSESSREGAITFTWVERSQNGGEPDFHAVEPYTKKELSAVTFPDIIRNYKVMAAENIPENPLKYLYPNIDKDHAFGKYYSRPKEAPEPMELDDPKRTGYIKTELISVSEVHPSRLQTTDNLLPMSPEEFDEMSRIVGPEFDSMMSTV
In words: Inhibition of LPS-induced STAT1 phosphorylation at Y701 in mouse RAW264.7 cells at 15 to 60 uM preincubated for 1 hr followed by LPS challenge for 120 mins by Western blot analysis. In kind it is cell-based. The procedure, abridged: (§2)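 RAW 264.7 pretreated 1 h at 15, 30 or 60 μM, then LPS 10 ng/mL: 120 min for p-STAT1 Y701, 15 min for p-STAT1 S727, 120 min for p-STAT3 Y705. Western blot with phospho-specific and total STAT1/STAT3 antibodies, β-actin control; three independent experiments.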

Series [6] has as its target T1, Signal transducer and activator of transcription 1 (Mus musculus). The experiment in a line: Inhibition of LPS-induced STAT1 phosphorylation at S727 in mouse RAW264.7 cells at 15 to 60 uM preincubated for 1 hr followed by LPS challenge for 15 mins by Western blot analysis. The class given is cell-based. The method in brief: as §2
Series [7] shares this target. In words: Inhibition of LPS-induced STAT1 phosphorylation at Y701 in C57BL/6 mouse peritoneal macrophages at 15 to 60 uM preincubated for 1 hr followed by LPS challenge for 120 mins by Western blot analysis. The procedure, abridged: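 Thioglycolate-elicited C57BL/6 peritoneal macrophages pretreated 1 h at 15, 30 or 60 μM, then LPS 10 μg/mL: 120 min for p-STAT1 Y701, 30 min for p-STAT1 S727, 60 min for p-STAT3 Y705. Western blot with phospho-specific and total STAT antibodies, β-actin control; three independent experiments.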

The test system of series [8] is Mus musculus. In words: Inhibition of LPS-induced COX-2 mRNA expression in C57BL/6 mouse liver at 10 mg/kg, ip pretreated for 1 hr followed by LPS challenge for 6 hrs by qRT-PCR method. In kind it is functional, organism-based. The method in brief: (§3)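 Male C57BL/6 mice given 10 mg/kg i.p. or vehicle 1 h before LPS (Salmonella enterica, 25 mg/kg i.p.); liver collected 6 h after LPS, frozen at −80 °C. Liver mRNA by SYBR qRT-PCR normalized to β-actin; protein by Western blot for p-STAT1 (Y701, S727). Eight mice per group; mean ± SD.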

Series [9] deals with Mus musculus. The experiment in a line: In vivo inhibition of LPS-induced STAT1 phosphorylation at Y701 in C57BL/6 mouse liver at 10 mg/kg, ip pretreated for 1 hr followed by LPS challenge for 6 hrs by Western blot analysis. In kind it is functional, organism-based. The method in brief: as §3
The subject of series [10] is Mus musculus. The experiment in a line: Protection against LPS-induced mortality in C57BL/6 mouse assessed as lethality level at 5 to 10 mg/kg, ip pretreated for 1 hr followed by LPS challenge measured every 12 hrs for 96 hrs post challenge. The class given is functional. The method in brief: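 Male C57BL/6 mice (6 weeks) given compound i.p. (5 or 10 mg/kg) or vehicle 1 h before i.p. LPS (Salmonella enterica, 25 mg/kg). Water only for 12 h beforehand. Survival checked every 12 h for 96 h; n = 5 per group.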

Series [11] concerns Rattus norvegicus. The experiment in a line: Antiinflammatory activity in Sprague-Dawley rat assessed as inhibition of croton oil-induced ear edema at 5 mg/kg, ip administered 1 hr before croton oil challenge measured after 3 hrs post challenge relative to control. In kind it is functional. The method in brief: (§4)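 Male SD rats given compound i.p. (5, 10 or 15 mg/kg) 1 h before topical croton oil (5% in 100 μL acetone) on the inner right ear; the left ear received acetone alone. After 3 h, rats were killed and 6 mm ear punches were taken and measured for thickness. Inhibition calculated relative to the croton-oil-only group; seven rats per group.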

In series [12] the test system is Rattus norvegicus. In words: Antiinflammatory activity in Sprague-Dawley rat assessed as inhibition of croton oil-induced ear edema at 15 mg/kg, ip administered 1 hr before croton oil challenge measured after 3 hrs post challenge relative to control. The class given is functional. The procedure, abridged:
as §4

By inhibition is commonly meant the drop in the measured response relative to a control, in per cent. By inhibition in vivo is commonly meant the change of the read-out against control, counted positive when it falls. Take `Cc1cc(=O)c2c(O)c([C@@H]3O[C@H](CO)[C@@H](O)[C@H](O)[C@H]3O)c(O)cc2o1` [BIFLORIN]: the inhibition entry (in the series with RAW264.7 [1]; in the series on RAW264.7 [2]; in series [5]; in [6]; in series [7]; with Mus musculus [8]) was “Active” in each case. In addition, in the series with Mus musculus [9], the inhibition entry was “Active”. Also, in the series with Peritoneal macrophage, the inhibition at 60 µM worked out at 55.9%. Besides, the viability at 24 h, 60 µM in series [3] came to 90.4%. Besides, in the series with RAW264.7 [4], the inhibition result was “inactive”. Also, the mortality in the series on Mus musculus [10] is 40 - 60%. Further, the inhibition in vivo at 5 mg/kg with Rattus norvegicus [11] was 33.4%. In the series on Rattus norvegicus [12], the inhibition in vivo at 15 mg/kg was 74.7%.
